# Bioassay records as filed in PubChem.
# proCasp3 act: activators of human procaspase-3. recombinant procaspase-3 D3A, Ac-DEVD-pNA absorbance 405 nm. activation, % at 8.5 µM. 330,000 tested, 0.11% active. P42574;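 active means activation above the mean of all tested compounds plus 3 SD, cut at about 21% in these data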;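 further: 0% = DMSO alone and 100% = DMSO wells spiked with extra 5 µM PC-3 D3A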
#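 Test system: Procaspase-3 D3A mutant; medium: Zinc-free HEPES/NaCl buffer with 0.01% Triton X-100 at pH 7.4; reagent: DEVD-pNA substrate; doses: one concentration, 8.5 µM nominal, 0.8% DMSO; times: 1 h preincubation plus 2 h reaction at 25 °C; signal: Epi-absorbance at 405 nm of released p-nitroaniline, 0 and 120 min; replicates: singlicate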
# MsrA act: bovine methionine sulfoxide reductase A activation. purified bovine MsrA, absorbance read-out. 360,000 tested, 0.3% active. activation, % at 10.6 µM. AID 602163; in the data active means activation above about 7.5%;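 further: 0% = vehicle and 100% = reference activator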
# proCasp7 act: activates human procaspase-7, counter-screen for procaspase-3 activators; recombinant procaspase-7, Ac-DEVD-pNA absorbance 405 nm; D23A/D198A/D206A triple mutant, cannot self-cleave; scale: DMSO 0, 5 µM enzyme 100; 330,000 tested, 0.093% active; AID 463210; P55210; activation, % at 8.5 µM;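 active means percent activation above the screen-wide mean plus 3 SD, cut at about 25% in these data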
# Target sequence (P55210 whole entry D23A/D198A/D206A): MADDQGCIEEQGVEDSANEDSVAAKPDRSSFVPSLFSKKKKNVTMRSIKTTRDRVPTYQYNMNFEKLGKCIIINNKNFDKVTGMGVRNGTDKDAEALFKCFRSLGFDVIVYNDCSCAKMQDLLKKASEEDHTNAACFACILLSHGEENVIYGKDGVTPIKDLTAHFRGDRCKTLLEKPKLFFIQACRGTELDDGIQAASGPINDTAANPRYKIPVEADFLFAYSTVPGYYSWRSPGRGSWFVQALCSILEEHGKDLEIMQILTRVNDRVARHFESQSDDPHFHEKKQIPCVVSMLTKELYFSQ
#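 signal = Epi-absorbance of released pNA at 405 nm, two timepoints | assay system = Uncleavable procaspase-7 mutant enzyme | reagent = Ac-DEVD-pNA substrate, 400 µM as added | times = 1 h enzyme–compound preincubation and 2 h substrate reaction, both 25 °C | benchmarks = low DMSO alone, high DMSO plus 5 µM PC-7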
# MsrA inh: bovine MsrA inhibition; purified bovine MsrA, absorbance read-out; inhibition, % at 15.5 µM; 360,000 tested, 0.75% active; AID 651718;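 further: 0% = vehicle wells with enzyme and 100% = reference inhibitor wells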
# MsrA conf: bovine MsrA inhibition, confirmed; shares compounds with MsrA inh; purified bovine MsrA, absorbance read-out; inhibition, % at 15.5 µM; 2,300 tested, 41% active; AID 651822;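 further: coupled to thioredoxin reductase with NADPH and selenocystamine and DMSO as substrate; 0% = vehicle only and 100% = full effect of reference inhibitor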
# * = called active by the depositor; x = no result given. A selection: hits, their analogues and other compounds. The true share with any hit is near 1.2%. Unless noted, no stated cut-off is given here; in the data, active means inhibition above about 4.5%; inactive means the rest.
SMILES,proCasp3 act,MsrA act,proCasp7 act,MsrA inh,MsrA conf
O=C(O)CSc1nc(-c2cccs2)cc(C(F)(F)F)n1,8,-4,-7,1,x
COC(=O)c1ccc(NC(=O)CSc2nnc(COc3ccc4c(c3)CCCC4)o2)cc1,8,-5,-3,0,x
CNC12CCc3cc(OC)c(OC)c(c31)-c1cc3c(cc1C2)OCO3 (stereo not given),x,x,x,0,x
COc1ccc(O)c(/C=N/Nc2nc3ccccc3[nH]2)c1,2,-2,4,5.8*,4
Cc1ccc(OCC(O)CN2CCN(c3ccccc3)CC2)cc1 (stereo not given),3,-9,10,-1,x
COC(=O)C1=C(C)N(Cc2ccc(C(F)(F)F)cc2)C(=NCc2ccccc2C(F)(F)F)NC1c1ccccc1C(F)(F)F (stereo not given),x,x,x,1,x
CCOc1cc(/C=N\NC(=O)c2c(C)nc3ccccn23)ccc1O,2,-6,0,5.6*,4.9*
CCN(CC)c1ccc(/C=N/Nc2nc3ccccc3[nH]2)cc1,x,-4,x,2,x
CCOC(=O)c1ccc(Nc2c(CC)c(C)nc3ncnn23)cc1,-2,-5,-9,3,x
COc1cccc(/C=N/Nc2ncnc(Cl)c2N)c1O,3,-7,-6,5.7*,5.2*
O=C(/C=C/c1ccc2c(c1)OCO2)Nc1nc(-c2ccc(F)cc2F)cs1,-5,x,5,x,x
COc1cccc(CN(C)C(=O)[C@@H](Cc2ccccc2)NC(=O)[C@H]2O[C@@H](n3ccc(=O)[nH]c3=O)[C@H](O)[C@@H]2O)c1,x,x,x,0,x
C[C@H]1COc2cc(N3CCOCC3)ccc2S(=O)(=O)N1,x,x,x,2,x
COc1ccc(C(=O)N/C(=C\c2cccc3ccccc23)C(=O)NCCc2c[nH]c3ccccc23)cc1OC,3,-1,-3,5.0*,1
COc1nccnc1NS(=O)(=O)c1ccc(NS(=O)(=O)c2ccc(NC(C)=O)cc2)cc1,5,0,4,1,x
CCOC(=O)C1CCN(C(=O)c2ccc(C)o2)CC1,-1,-4,12,0,x
S=C(N/N=C/c1ccc2ncccc2c1)Nc1cccnc1,-7,3,-4,7.2*,4
Cc1cc2nc(-c3ccc(SCc4ccc(C(=O)O)cc4)nc3)[nH]c2cc1C,-10,-2,-15,5.5*,4
OCCN1CN(c2ccccc2)C(=S)N(c2ccccc2)C1,x,x,x,0,x
CCc1noc(C)c1C(=O)Nc1nc(-c2ccc(F)cc2)c(C)s1,-1,-4,-11,9.5*,8.7*
C(=N\Nc1nc2ccccc2[nH]1)/c1ccncc1,-1,-4,6,5.0*,2
Cc1cc2oc(=O)cc(-c3cc4ccccc4o3)c2cc1O,-9,-4,-9,6.5*,4
COc1cccc(/C=N/Nc2nc3ccccc3[nH]2)c1OC,-1,-4,2,3,x
NS(=O)(=O)c1ccc(-c2ccc(C=O)o2)cc1,-3,-12,11,4.7*,3
Cc1[nH][nH]c(=O)c1N=Nc1ccccc1Cl,-5,-3,10,4,x
SMILES,proCasp3 act,MsrA act,proCasp7 act,MsrA inh,MsrA conf
COc1ccc(-c2ccc3c(n2)CCCN3S(=O)(=O)c2cccs2)cc1,x,x,x,2,x
CC(=O)Nc1cccc(C(=O)N/N=C/c2ccc(C)o2)c1,3,-7,-3,1,x
Cc1cccc(-n2c(C)cc(C=C(C#N)C#N)c2C)c1,6,-1,2,-1,x
O=C1NC(=S)N/C1=C\c1ccccc1OCc1ccc(C(=O)O)cc1,-5,-2,1,6.4*,3
CC(C)CCNc1nc(N)c([N+](=O)[O-])c(NCCO)n1,0,-11,4,4.9*,5.1*
COC(=O)C1=C(C)NC(=S)NC1c1ccc(Br)cc1 (stereo not given),x,x,x,0,x
Cc1ccc(OC2CCN(C(=O)[C@@H](Cc3ccccc3)NC(=O)[C@H]3O[C@@H](n4ccc(=O)[nH]c4=O)[C@H](O)[C@@H]3O)CC2)cc1,x,x,x,0,x
COCCNC(=S)N/N=C/c1ccc(N2CCOCC2)cc1,-1,-6,-8,8.1*,5.9*
COc1nccnc1NS(=O)(=O)c1ccc(N/C=C2\CCCCC2=O)cc1,3,-3,-16,5.3*,4.6*
C/C(=N\Nc1ccc(C(=O)O)cc1)c1ccc(Br)cc1,-4,-4,-9,4.8*,6.4*
